In ChEMBL document CHEMBL1153877, “Lowering of 5-nitroimidazole's mutagenicity: towards optimal antiparasitic pharmacophore” (Eur J Med Chem, 2009):

Assays:
Salmonella typhimurium [1] = assay: Induction of mutagenicity in Salmonella Typhimurium YG1042 assessed as number of revertant per ug after 48 hrs; format: toxicity, organism-based; details: salmonella enterica subsp. enterica serovar typhimurium
Procedure, shortened: (§1)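 YG1042, a TA100 derivative, grown overnight in Nutrient Broth No. 2 with ampicillin and kanamycin. Bacteria preincubated 60 min at 37 °C with shaking with compound in DMSO and 0.1 mL PBS (0.15 M, pH 7.4). Top agar containing histidine/biotin added, then plated on Vogel-Bonner agar. Revertants counted after 48 h. Four doses in triplicate plates; solvent control in quadruplicate. Mutagenic power given as revertants per amount of compound.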

Salmonella typhimurium [2] = assay: Induction of mutagenicity in Salmonella Typhimurium TA100 assessed as number of revertant per nmol after 48 hrs relative to metranidazole; format: toxicity, organism-based; details: salmonella enterica subsp. enterica serovar typhimurium
Salmonella typhimurium [3] = assay: Induction of mutagenicity in Salmonella Typhimurium TA100 assessed as number of revertant per ug after 48 hrs; format: toxicity, organism-based; details: salmonella enterica subsp. enterica serovar typhimurium
Procedure, shortened: (§2)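 TA100 grown overnight in Nutrient Broth No. 2 with ampicillin. Bacteria preincubated 60 min at 37 °C with shaking with compound in DMSO and 0.1 mL PBS (0.15 M, pH 7.4). Top agar containing histidine/biotin added, then plated on Vogel-Bonner agar. Revertants counted after 48 h. Four consecutive doses in triplicate plates; solvent control in quadruplicate. Mutagenic power given as revertants per amount of compound.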

THP-1 = assay: Cytotoxicity against human THP1 cells after 72 hrs by propidium iodide-based flow cytometry; format: cell-based; details: THP-1, 72 h
Procedure, shortened: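 THP1 monocytes kept in RPMI with 10% foetal calf serum, 25 mM HEPES, 25 mM NaHCO₃ and 1% L-glutamine/penicillin-streptomycin at 37 °C, 6% CO₂. Cells at 10⁵ cells/mL exposed for 72 h to various concentrations from DMSO stocks. Drug-free and 0.5% DMSO final controls run alongside. Living cells counted by propidium iodide flow cytometry.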

Salmonella typhimurium [4] = assay: Induction of mutagenicity in Salmonella Typhimurium YG1042 assessed as number of revertant per nmol after 48 hrs; format: toxicity, organism-based; details: salmonella enterica subsp. enterica serovar typhimurium; procedure, shortened: as §1
[5] = Specificity index, ratio of IC50 for human THP1 cells to IC50 for Trichomonas vaginalis TVR87; parameters: species or system THP-1
Procedure, shortened: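 Specificity index = IC50 against THP1 cells (72 h, propidium iodide flow cytometry) divided by IC50 against T. vaginalis (48 h, trypan blue).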

Salmonella typhimurium [6] = assay: Ratio of number of revertant per nmol of drug for Salmonella Typhimurium YG1042 to number of revertant per nmol of drug for Salmonella Typhimurium TA100; format: toxicity, organism-based; details: salmonella enterica subsp. enterica serovar typhimurium
Salmonella typhimurium [7] = assay: Induction of mutagenicity in Salmonella Typhimurium TA100 assessed as number of revertant per nmol after 48 hrs; format: toxicity, organism-based; details: salmonella enterica subsp. enterica serovar typhimurium; procedure, shortened: as §2
Salmonella typhimurium [8] = assay: Induction of mutagenicity in Salmonella Typhimurium YG1042 assessed as number of revertant per nmol after 48 hrs relative to metranidazole; format: toxicity, organism-based; details: salmonella enterica subsp. enterica serovar typhimurium
Trichomonas vaginalis = assay: Antitrichomonas activity against Trichomonas vaginalis TVR87 after 48 hrs by trypan blue staining; format: functional, organism-based; details: TVR87, 48 h
Procedure, shortened: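 T. vaginalis TVR87 trophozoites grown in TM 161 medium with 10% heat-inactivated horse serum, used one day after subculture in log phase. Assay at 5 × 10³ trophozoites/mL, triplicate cultures, incubated anaerobically at 37 °C for 48 h with a range of compound concentrations from DMSO stocks. DMSO 0.1% final served as negative control. Viable cells counted by trypan blue.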

SMILES	Activity (Salmonella typhimurium [1])	Activity (Salmonella typhimurium [2])	Activity (Salmonella typhimurium [3])	IC50 (THP-1) [µM]	Activity (Salmonella typhimurium [4])	Ratio IC50 [5]	Ratio (Salmonella typhimurium [6])	Activity (Salmonella typhimurium [7])	Activity (Salmonella typhimurium [8])	IC50 (Trichomonas vaginalis) [µM]
Cc1ccc(S(=O)(=O)Cc2nc(C)n(CC(C)O)c2[N+](=O)[O-])cc1 (stereo not given)	6.76	0.09	2.07	> 707	2.39	>5701	3.3	0.73	0.03	0.124
Cn1cnc(CS(=O)(=O)c2ccc(F)cc2)c1[N+](=O)[O-]	157.34	1.26	35.17	> 835	47.09	>2500	4.5	10.53	0.56	0.334
Cc1ccc(S(=O)(=O)Cc2nc(C)n(CCO)c2[N+](=O)[O-])cc1	6.14	0.19	4.62	59	2.08	880	1.3	1.57	0.02	0.067
Cc1ncc([N+](=O)[O-])n1CCO [METRONIDAZOLE]				> 1460						2.75
Cc1nc(CS(=O)(=O)c2ccc(F)cc2)c([N+](=O)[O-])n1CC(C)O (stereo not given)				> 699		>293				2.38
Cc1nc(CS(=O)(=O)c2ccc(Br)cc2)c([N+](=O)[O-])n1CC(C)O (stereo not given)	3.08	0.17	3.36	126	1.29	301	0.9	1.41	0.02	0.418
Cn1cnc(CS(=O)(=O)c2ccccc2)c1[N+](=O)[O-]	176.64	1.71	50.91	> 888	49.69	>4460	3.5	14.32	0.59	0.199
Cc1nc(CS(=O)(=O)c2ccc(Cl)cc2)c([N+](=O)[O-])n1CCO	14.73	0.27	6.22	578	5.3	13136	2.4	2.24	0.06	0.044
Cn1cnc(CS(=O)(=O)c2ccc(Cl)cc2)c1[N+](=O)[O-]	167.38	5.27	139.44	174	52.85	1101	1.2	44.03	0.63	0.158
Cc1ccc(S(=O)(=O)Cc2ncn(C)c2[N+](=O)[O-])cc1	185.37	2.46	69.71	> 846	54.74	>5458	2.7	20.59	0.65	0.155
Cc1nc(CS(=O)(=O)c2ccc(F)cc2)c([N+](=O)[O-])n1C	24.26	0.18	4.72	> 797	7.6	>312	5.1	1.48	0.09	2.55
Cc1ncc([N+](=O)[O-])n1CC(C)O (stereo not given) [SECNIDAZOLE]	128.44	0.57	25.74	> 1350	23.78	>1666	5	4.77	0.28	0.81
Cc1nc(CS(=O)(=O)c2ccc(Cl)cc2)c([N+](=O)[O-])n1C	25.21	0.28	7.15	68	8.31	74	3.5	2.36	0.1	0.918
Cn1cncc1[N+](=O)[O-]	1551.06	1.85	121.79	> 1970	197.14	>3125	12.7	15.48	2.34	0.629
Cc1nc(CS(=O)(=O)c2ccccc2)c([N+](=O)[O-])n1CCO	8.36	0.07	1.72	> 768	2.72	>500	4.9	0.56	0.03	1.54
Cc1ncc([N+](=O)[O-])n1C [DIMETRIDAZOLE]	1578.04	2.6	153.8	> 1770	222.71	>2501	10.3	21.71	2.64	0.708
Cc1nc(CS(=O)(=O)c2ccc(Cl)cc2)c([N+](=O)[O-])n1CC(C)O (stereo not given)	3.72	0.1	2.18	> 668	1.39	>912	1.7	0.81	0.02	0.732
Cc1nc(CS(=O)(=O)c2ccccc2)c([N+](=O)[O-])n1C	74.18	0.99	27.91	> 846	21.91	>3525	2.7	8.24	0.26	0.24
Cn1cnc(CS(=O)(=O)c2ccc(Br)cc2)c1[N+](=O)[O-]	164.42	1.78	41.41	> 694	59.22	>1761	4	14.92	0.7	0.394
Cc1nc(CS(=O)(=O)c2ccccc2)c([N+](=O)[O-])n1CC(C)O (stereo not given)	10.76	0.1	2.58	418	3.65	679	4.2	0.88	0.04	0.615
Cc1ccc(S(=O)(=O)Cc2nc(C)n(C)c2[N+](=O)[O-])cc1	54.97	0.56	15.03	242	17	684	3.7	4.65	0.2	0.355
Cc1nc(CS(=O)(=O)c2ccc(Br)cc2)c([N+](=O)[O-])n1C	32.91	0.79	17.61	326	12.32	493	1.9	6.59	0.15	0.66
Cc1nc(CS(=O)(=O)c2ccc(F)cc2)c([N+](=O)[O-])n1CCO	10.09	0.08	1.91	> 728	3.46	>416	5.3	0.66	0.04	1.75
Cc1nc(CS(=O)(=O)c2ccc(Br)cc2)c([N+](=O)[O-])n1CCO	9.123	0.13	2.73	124	3.73	75	3.4	1.1	0.04	1.64
